# Hits are enriched below; roughly 4.7% of the tested compounds scored in any of these assays.
# RGS4 block: RGS4 inhibitors, primary screen, cell-based, HEK293 M3R inducible RGS4, calcium flux. 310,000 compounds, 0.45% hits. B-score at 10 µM. AID 463165, 2010. Regulator of G-protein signaling 4 (Homo sapiens), P49798. Fluo-4 calcium flux; active compounds read high; triggered by carbachol at its EC20;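 active means B-score, a plate-corrected calcium signal, over three deviations above library mean, with baseline fluorescence within five deviations of library mean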;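 further: RGS4 expression induced by doxycycline in cells with stable M3 receptor; B-score is computed from the integrated fluorescence ratio over baseline after carbachol; higher B-score means a larger calcium signal and so more RGS4 inhibition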
# Target sequence (P49798 whole entry, looked up): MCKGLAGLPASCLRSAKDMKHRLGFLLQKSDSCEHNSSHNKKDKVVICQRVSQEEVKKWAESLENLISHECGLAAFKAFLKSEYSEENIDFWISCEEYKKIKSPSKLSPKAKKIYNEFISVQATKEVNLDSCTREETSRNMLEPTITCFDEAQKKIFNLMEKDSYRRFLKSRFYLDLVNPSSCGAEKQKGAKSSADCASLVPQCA
# MrgX1 agonist: agonists of human MrgX1 receptor, primary screen, HEK293 cells, Fluo-4 calcium flux; Mas-related G-protein coupled receptor member X1 (Homo sapiens), Q96LB2; Fluo-4 calcium fluorescence, agonist mode; active compounds read high; B-score at 10 µM; 310,000 compounds, 0.44% hits; AID 588627, 2011;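 active means calcium response B-score plate-corrected fluorescence ratio at least 3 library SD, with starting fluorescence B-score inside 5 SD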
# Target sequence (Q96LB2 whole entry, looked up): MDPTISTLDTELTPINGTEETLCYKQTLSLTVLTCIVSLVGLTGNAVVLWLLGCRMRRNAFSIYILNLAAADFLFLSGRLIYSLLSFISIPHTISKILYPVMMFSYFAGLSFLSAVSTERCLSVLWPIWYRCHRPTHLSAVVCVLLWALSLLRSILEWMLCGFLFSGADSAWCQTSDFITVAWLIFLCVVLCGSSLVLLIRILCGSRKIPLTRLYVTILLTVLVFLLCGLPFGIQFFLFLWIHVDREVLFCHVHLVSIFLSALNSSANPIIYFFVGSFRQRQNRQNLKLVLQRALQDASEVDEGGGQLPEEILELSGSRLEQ
#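 Assay system: MrgX1-expressing HEK293 cells / Amount: fifteen thousand cells per well / Doses: test compound in the initial addition of three / Timing: cells plated overnight, dye loaded 0.5 h 37 °C, 0.5 h room temperature / Technique: kinetic calcium dye fluorescence, Fluo-4 NW / Control set: positive and negative controls per plate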
# KCC2 mod: KCC2 cotransporter modulators, thallium flux, primary screen, cell-based, HEK293 KCC2, FluoZin-2 fluorescence, MLSMR; Solute carrier family 12 member 5 (Homo sapiens), Q9H2X9; KCC2 cells, thallium flux FluoZin-2 fluorescence; B-score of Tl+ flux slope (higher = more flux/activation; lower = inhibition) at 10 µM; 190,000 compounds, 2.2% hits; AID 1456, 2008;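 active means thallium flux slope and its plate-corrected score both differing from the plate sample mean at a set confidence after two filtering rounds, in either direction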;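 further: slope of fluorescence scaled to starting intensity during 10 to 20 s after thallium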
# MrgX1 allo act: positive allosteric modulators of MrgX1, primary screen, HEK293 cells, Fluo-4 calcium flux | AID 588675, 2011 | Mas-related G-protein coupled receptor member X1 (Homo sapiens), Q96LB2 | 310,000 compounds, 0.63% hits | B-score at 10 µM | FDSS; active compounds read high;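 active means plate-corrected calcium response at least 3 library SD above typical, normal starting fluorescence, not activating the receptor alone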;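 further: compound read alongside a low EC10 to EC30 dose of BAM8-22 agonist; peak minus trough fluorescence over baseline measured at the second addition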
# MrgX1 antagonist: antagonists of human MrgX1 receptor, primary screen, HEK293 cells, Fluo-4 calcium flux. 310,000 compounds, 1.3% hits. BAM8-22 antagonism; active compounds read low. AID 588676, 2011. B-score at 10 µM. Mas-related G-protein coupled receptor member X1 (Homo sapiens), Q96LB2;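 active means calcium-response B-score plate-corrected more than 3 library SD below zero, starting fluorescence within 5 deviations, no agonist response on first addition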;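 further: peak minus trough fluorescence over baseline after final BAM8-22 challenge near maximal dose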
# RGS4 pot: RGS4 potentiators or activators, primary screen, cell-based, HEK293 M3R inducible RGS4, calcium flux. AID 463111, 2010. B-score at 10 µM. 310,000 compounds, 0.92% hits. carbachol calcium flux Fluo4; active compounds read low;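 active means B-score of the integrated calcium signal more than 4 SD below the library mean, with starting fluorescence not abnormally high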;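 further: negative B-score means reduced calcium response which marks RGS4 activation or potentiation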
#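 Reagent: ECmax carbachol challenge; Test system: M3R-expressing HEK293 line, RGS4 induced by doxycycline; Schedule: overnight RGS4 induction, 30 min dye load 37 °C, 20 min compound RT; Detection: calcium dye Fluo4 fluorescence; Read-out: Agonist-evoked peak-minus-minimum fluorescence over baseline, integrated ratio, B score.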
# MrgX1 allo conf: MrgX1 positive allosteric modulators, duplicate retest, confirmation, HEK293 cells, Fluo-4 calcium flux; shares compounds with MrgX1 allo act; Fluo-4 calcium fluorescence, FDSS; activation (ratio percentage), % at 10 µM; 1,200 compounds, 13% hits; AID 602413, 2012;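 active means ratio at least 3 SD above the weak peptide control, stable starting fluorescence, no direct agonism earlier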;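 further: compound followed by low BAM8-22 agonist challenge near EC20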
# HEK293 Ca flux: nonspecific calcium signal in parental HEK293, confirmation, counter-screen for MrgX1 antagonist project, parental HEK293 cells, Fluo-4 calcium flux; shares compounds with MrgX1 antagonist; Fluo-4 calcium fluorescence, FDSS; 4,000 compounds, 2% hits; fluorescence ratio F(max-min)/F0 at 10 µM; AID 624111, 2012;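 active means duplicate-averaged calcium fluorescence ratio at least three times the standard deviation of buffer wells, a nonspecific response in parental cells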
# HEK293 Ca counter: calcium response in parental HEK293 cells, primary screen, counter-screen for MrgX1 allosteric activator project, cell-based, Fluo-4 calcium flux, duplicate | shares compounds with MrgX1 antagonist | Fluo-4 fluorescence ratio; active compounds read high | fluorescence ratio F(max-min)/F0 at 10 µM | 4,000 compounds, 0.4% hits;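 active means calcium fluorescence ratio, averaged over duplicates, at least 3 SD of the buffer-well ratio, meaning a nonspecific response in receptor-free cells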;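 further: untransfected parental HEK293 lacking MrgX1 used as counterscreen for MrgX1 allosteric activators; fluorescence change taken during the second addition on a kinetic imager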
# HEK293 Ca cntr2: calcium response in parental HEK293 cells, primary screen, counter-screen for MrgX1 agonist project, cell-based, Fluo-4 calcium flux, duplicate, agonist mode; shares compounds with MrgX1 antagonist; Fluo-4 calcium fluorescence (FDSS); active compounds read high; fluorescence ratio F(max-min)/F0 at 10 µM; 4,000 compounds, 8.7% hits;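 active means calcium fluorescence ratio at least three times the spread of buffer wells, meaning a non-specific response in parental cells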
# An asterisk follows results filed as active; i = inactive; . = no result shown.
SMILES,RGS4 block,MrgX1 agonist,KCC2 mod,MrgX1 allo act,MrgX1 antagonist,RGS4 pot,MrgX1 allo conf,HEK293 Ca flux,HEK293 Ca counter,HEK293 Ca cntr2
O=C(COc1ccc2c(c1)C(=O)CC1(CCCCC1)O2)NCc1ccccc1,i,i,0.56,i,i,i,.,.,.,.
COc1ccc(NCC(=O)Nc2ccc(Br)cc2F)c(OC)c1,i,i,-0.12,9.2*,i,i,i,i,i,i
COc1ccc(Cl)cc1S(=O)(=O)N1CCN(c2ccc(F)cc2)CC1,i,i,-0.25,17*,i,i,i,i,i,i
CC(NS(=O)(=O)/C=C/c1ccccc1)C(=O)O (centres undefined),i,i,-0.031,10*,i,i,i,i,i,i
COC(=O)c1c(NC(=O)c2ccoc2C)sc2c1CCC2,i,i,-0.043,i,i,i,.,.,.,.
Cc1ccc2[nH]c(=O)c(CN(CC3CCCO3)C(=O)c3cccs3)cc2c1 (centres undefined),i,i,.,35*,i,i,i,i,i,i
NS(=O)(=O)c1cc(C(=O)NCCc2ccccn2)ccc1Cl,i,i,1.7,21*,i,i,i,i,i,i
Nc1ccc2nc(SCc3cccc(F)c3)sc2c1,i,i,-1,9.2*,i,i,i,i,i,i
CCCNC(=O)OCC12CC3CC(CC(C3)C1)C2,i,i,1.4,9.7*,i,i,i,i,i,i
COc1ccc(Br)cc1S(=O)(=O)n1nc(C)cc1C,i,i,.,i,i,i,.,.,.,.
C=C(C)Cn1c(-c2ccc(OC)cc2)nc2ccccc21,i,i,.,7*,i,i,i,i,i,i
O=C(NC12CC3CC(CC(C3)C1)C2)c1ccccc1O,i,i,0.11,9.8*,i,i,i,i,i,i
CCOc1cccc(NC(=O)CSc2nncn2N)c1,i,i,-0.95,7.4*,i,i,i,i,i,i
OC(CN1CCCCC1)Cn1c2ccc(Cl)cc2c2cc(Cl)ccc21 (centres undefined),i,i,.,6.7*,i,i,i,i,i,i
CN(c1ccccc1)S(=O)(=O)c1ccc(NC(=O)c2cccs2)cc1,i,i,0.14,i,i,i,.,.,.,.
COc1cc(C(=O)Nc2ccccc2C(=O)NCc2cccnc2)cc(OC)c1OC,i,i,.,8.9*,i,i,i,i,i,i
CC1CCN(C(=O)c2ccc(-c3ccccc3Cl)o2)CC1,i,i,.,7.6*,i,i,i,i,i,i
Cc1ccc[n+](CC(=O)Nc2ccc([N+](=O)[O-])cc2)c1,i,i,.,i,i,i,.,.,.,.
FC(F)Sc1ccc(NC(=S)NC2CCCC2)cc1,i,i,-0.36,6.8*,i,i,i,i,i,i
Cc1ccc(-n2c(C)c3c(C)nnc(C)c3c2C)cc1N,i,i,0.34,22*,i,i,i,i,i,i
CCSc1nnc(NC(=O)CCNS(=O)(=O)c2ccccc2F)s1,i,i,.,i,i,i,.,.,.,.
CCC1CN(C)C2Cc3c([nH]c4ccccc34)C(=O)CC1C2C(=O)OC (centres undefined),i,i,-0.23,i,i,i,.,.,.,.
CCN(c1ccccc1)P(=O)(Nc1ccccc1)Nc1ccccc1,i,i,0.77,i,i,i,.,.,.,.
CC(=O)Nc1ccc(Br)c2ccccc12,i,i,-0.22,i,i,i,.,.,.,.
O=C(CN1CCN(S(=O)(=O)N2CCCCC2)CC1)Nc1ccc(Br)cc1,i,i,.,i,i,i,.,.,.,.
SMILES,RGS4 block,MrgX1 agonist,KCC2 mod,MrgX1 allo act,MrgX1 antagonist,RGS4 pot,MrgX1 allo conf,HEK293 Ca flux,HEK293 Ca counter,HEK293 Ca cntr2
COCc1cc(N2CCN(c3ccccc3F)CC2)nc(-c2ccccc2)n1,i,i,.,i,i,i,.,.,.,.
CC(=O)Nc1sc(/C(C#N)=C\c2cccc(Cl)c2)nc1-c1ccc(C)cc1,i,i,0.048,20*,i,i,i,0.065*,i,59*
COc1ccc(S(=O)(=O)N(CC(=O)NCc2ccncc2)c2ccc(C)cc2)cc1Br,i,i,.,i,i,i,.,.,.,.
CN1/C(=C/C2CC(=O)NC2=O)C(C)(C)c2ccccc21 (centres undefined),.,i,.,7*,i,.,i,i,i,i
COc1ccccc1NS(=O)(=O)c1ccc(C(=O)NCC(c2ccccc2OC)N(C)C)cc1 (centres undefined),i,i,.,i,i,i,.,.,.,.
CCN(CC)C1CC(=O)N(c2cccc(Cl)c2)C1=O (centres undefined),i,i,.,i,i,i,.,.,.,.
CCNc1c(NS(=O)(=O)c2ccc(Cl)s2)c(=O)oc2ccccc12,i,i,.,i,i,i,.,.,.,.
O=C1/C(=C\c2ccncc2)CCc2ccccc21,i,i,.,i,i,i,.,.,.,.

# Bioassay records (PubChem)
